System: MS2 coat protein
Experiment: apparent Kd, MS2 coat protein; higher = weaker binding; RNA-MaP array; FMN 200 µM where present
Summary of the method: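 Binding was read on Illumina sequencing-chip clusters where stalled E. coli RNA polymerase had transcribed each design. A titration of SNAP-549-labelled MS2 coat protein began at 0.7 or 1.5 nM and doubled to 3 µM, once without ligand and once with constant ligand, in 100 mM Tris-HCl pH 7.5, 80 mM KCl, 4 mM MgCl2, BSA, DTT, yeast tRNA and Tween-20. The apparent Kd is the median of filtered per-cluster binding-curve fits, based on green signal normalised to red-channel RNA signal and control-cluster median Fmax.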

[1] = designed as: OFF switch for flavin mononucleotide, no ligand
[2] = ligand present: flavin mononucleotide, designed as: OFF switch for flavin mononucleotide
[3] = designed as: ON switch for flavin mononucleotide, no ligand
[4] = ligand present: flavin mononucleotide, designed as: ON switch for flavin mononucleotide

Sequence	apparent Kd [1]	apparent Kd [2]	apparent Kd [3]	apparent Kd [4]
CCUUAGUAAGGAUAUCAGCUUAUAGAGUUGGUAAUGAGAGCUGAGAAGGUACAUGAGGAUCACCCAUGUUAGUU	21.1 nM	35.1 nM		
CUCAGCUCGUCAGGAUAUACGUCACUGCGUCAGCAGUGUGGUAAGAUCACAUGAGGAUCACCCAUGUAGAAGGGACGAGCUGAU	13.7 nM	278 nM		
GCAUACAUUCGAGGAUAUCGGUGAACAAAUUAACGAGAAGGCGAUAUAAUUUUUAAACUUAUAGACAUGAGGAUCACCCAUGUA			23.7 nM	20.6 nM
CUCUUGUUAGGAUAUCAAACCGGCGGCGGAGCCGCCGGAAGUGAGAAGGGACAUGAGGAUCACCCAUGUAAGAA	71.5 nM	312 nM		
AGUAGAUCAGGAUAUACGUGAAAGGUCAAAGUGUCACUACUACAUGAGGAUCACCCAUGUAGAAGGGAUCUACA	16.4 nM	29.3 nM		
UAUUUACAUGAGGAUCACCCAUGUCAGGAUAUGCUUCUAUCGUCGAAAGACGAUAGUUGCAGAAGGGACAAUAU	58.6 nM	106 nM		
UGUGUGAGACAGGAUAUGCCGGAUGAAAGGCAGGUAGAAGGGUCUACAUGAGGAUCACCCAUGUGGCCGGUUGG	17.4 nM	18.7 nM		
GGAUAGGACAGAGGAUAUACGUGCUAGAGAUACCAGCAAAAUUUCCUCACAUGAGGAUCACCCAUGUAGAAGGCUGUCCUAUCG	31.9 nM	558 nM		
UUAUACGCUGAGGAUAUCAUCACUGAGAGGUGAUGAGAAGGCGGUACAUGAGGAUCACCCAUGUCUAUGGGCAG	291 nM	418 nM		
CUAGCAUACCGAGGAUAUUCAUAUAAUAAAUAAACAUGAGGAUCACCCAUGUGGCGAAAGCCUAGGGAGAAGGCGGAAUGCUAA			185 nM	24.8 nM
AACAGCACAGGAUAUACAUGAGGAUCACCCAUGUGAGAAUUAAGUAGAUUGCCACAGAGUAGAAGGGUGCUGGA	53.7 nM	104 nM		
CGAUAUUAUGCAGGAUAUCUAUCUUGAAUGAGGAGAGAAGGGCAUAGGGAGACAUAAGCCUUAUUACAUGAGGAUCACCCAUGU	11.2 nM	9.38 nM		
UGGGCUUUAGGAUAUGCGUGUUGUAGUCGGCGAUGUGGUUCACAUGAGGAUCACCCAUGUAGAAGGAGGGUUUA	139 nM	120 nM		
UGAUUUUCUUCUAACUAUCACCACAUGAGGAUCACCCAUGUCAAGGAUAUAGAGCGCGCUGGGUUCUAGAAGGUGGCGUGCCAA	7.52 nM	6.47 nM		
CUGGUUGUCGUAGGAUAUGUAGGAUAUUCCUACAUGAGGAUCACCCAUGUUCGCAUGGAAGAAGGACAGAAGGACGAUGACCAC			930 nM	23.2 nM
CUGUUAUAGAUCCAGAAUUACAACAUGAGGAUCACCCAUGUGCAGGAUAUCGGGUUGAUAGGCGCCGAGAAGGGUAUAGUCACG	60.2 nM	61.6 nM		
CUUUUGUGAGGAUAUCAGUAGUAAAAUAAUAAAAUUACUACUGAGAAGGCACAUGAGGAUCACCCAUGUUCCUC	32.5 nM	174 nM		
UCCUGGCGAGGAUAUACAAAGUUUUUUACGUUUUGUUACGAACAUGAGGAUCACCCAUGUAGAAGGUGCUGCUG	62.2 nM	58.1 nM		
CCUCAGUAAGGAUAUCAGCUUAUGGAGUUGGUAAUGAGAGCUGAGAAGGUACAUGAGGAUCACCCAUGUUAGUU	27.7 nM	73.7 nM		
AAAACUCACGUAGGAUAUCAUUCCUUAAGGUAGUGAGAAGGACGUGACUACAUGUCCUUGAACAUGAGGAUCACCCAUGUAGGC	49.5 nM	55.4 nM		
GUACAUACAAAGUUACAUGAGGAUCACCCAUGUUUAUUGGGAAGAAGGGUAACAUUAUUAGAUAUAUAGGAUAUUUCACAAUUG			718 nM	387 nM
AUAAUUAUAUAUUUCCCAAGAAUCAGAAGGCGUUACAUGAGGAUCACCCAUGUUUUGUAUAGUAACGAGGAUAUGAUAUGGAAA	16.3 nM	14.5 nM		
UGGUACUAGGGAGGAUAUGGGAAGAUACAUGAGGAUCACCCAUGUUUAUGAAUGCCGAGAGGCAACUAGAAGGCCCUAGUACCU			292 nM	13 nM
GCGUCGAGUGUGAGGAUAUGCUGGUCCUUGGAUCAGCAGAAGGCACAUGAGGAUCACCCAUGUGAAUACGAUGC	21.7 nM	136 nM		
AAGUAGUGUGUGAGGAUAUUGGUGGAAUGACAUAUUAAGAAGGCACAUGAGGAUCACCCAUGUGGGUUGUCACG	49.2 nM	120 nM		
AUCAGCUCGUCAGGAUAUACGUCACUGCUUCGGCAGUGUGAAAAGAUCACAUGAGGAUCACCCAUGUAGAAGGGACGAGCUGAU	9.15 nM	120 nM		
GGAAGAGUAGGAUAUACAUGAGGAUCACCCAUGUCCUGGAGAAGCAAUUCGAUAUCCUGUAGAAGGACUAAUCU	40 nM	36.1 nM		
UGUCGGAGCAGAGGAUAUUACAUGAGGAUCACCCAUGUAUGAACCAAUAGCUGGAAACAGCAAUGUAAGAAGGCGGCUCCGACA	5.18 nM	9.07 nM		

Sequence	apparent Kd [1]	apparent Kd [2]	apparent Kd [3]	apparent Kd [4]
AUAGGGUGAGGAUAUCCAUCUGGAUCAGACUAGAUCCUGAUGGAGAAGGCACAUGAGGAUCACCCAUGUGAGUU	125 nM	151 nM		
GCAUGUAUAUAAGGAUAUGCAUCACUGAGAAAUUUAGUGAGGAAGAUCACAUGAGGAUCACCCAUGUAGAAGGUAUAUACGUGC	8.23 nM	53.2 nM		
UUACCUCAUGAGAAGGACAUGAGGAUCACCCAUGUAGGAUAUCGUGGGAGACAGGUAUUGAAUCUUCGGAUUCAAUACCUGUCU			418 nM	25.5 nM
GAAAAACAUGAGGAUCACCCAUGUAGAAAUAUGGGAGGAUAUACAAAGACGAAAGUCAAAGUAGAAGGCCUAAAAG			125 nM	31 nM
UGUCGGAGCAGAGGAUAUUACAUGAGGAUCACCCAUGUAAUAAGAUCAAGCUGGAAACAGCAAUGUAAGAAGGCUGCUCCGACA	16.9 nM	43.3 nM		
CAUGUCCUCACAGGAUAUGCUGGACUUUGUCCAGCAGAAGGGUGAACAUGAGGAUCACCCAUGUAAUGGACAUGUAUAUUUAAU			801 nM	50.9 nM
UGUAAUGUUAUUACAGAGGUUUAGAAGGAUAUACAUCGACAUGACCGUACAUGAGGAUCACCCAUGUAGAAGGUCUAACUUCGU	5.43 nM	5.31 nM		
UAAAUCUAGUAAGGAUAUACACGAGAUUCAAGUGUAGAAGGUACUUACAUGAGGAUCACCCAUGUAUACAUGGAUAAUAGAUAU			234 nM	109 nM
CGCUACGUUUCGUAGCAGUGUCAUCGAGAAGGCCCUGACAUGAGGAUCACCCAUGUUAAAACAUGGGAGGAUAUCGAUGAUACA			11.7 nM	4.87 nM
GGGUCAACAUGAGGAUCACCCAUGUAGGAUAUCGCUAUUGUAAUCAUGAAACAUGAUUACAAUAGCGAGAAGGACAUAUGCUUU	12.3 nM	25.4 nM		
GAAGUUAGAGGAUAUACAUGAGGAUCACCCAUGUGUGUUGUGAACAAUGUAUGUUUAUGUAGAAGGCUAACUUC	79.4 nM	241 nM		
UGUGCGUAUGUGAGGAUAUGCUGGUCCUUGGAUCAGCAGAAGGCACAUGAGGAUCACCCAUGUGGUGUCGUACC	314 nM	48 nM		
AUAUAUAUUUAGAAGGACAUGAGGAUCACCCAUGUCGCUGGGCCCGGGAAACCGGGCCCGGCCAUGUAGGAUAUAGAUAUAUAU	6.72 nM	9.5 nM		
AUUUUGUCAGGAUAUGAGUAGUAGGACGAAAGUGCUACUACUUAGAAGGGACAUGAGGAUCACCCAUGUCUUCC	13.9 nM	16.8 nM		
GGGCUGUCAGGAUAUACAUGAGGAUCACCCAUGUCGAGCUGUGAUAGGGCAAGAGUAGGUAGAAGGGACGAGAG	34.7 nM	36.1 nM		
GGGCAAAAGUAGAAGGGAUAUACGAAAAGUAUAUCAGGAUAUACAUGAGGAUCACCCAUGUUCUAAAAGUGAUAAUCCUCCCUA	70 nM	346 nM		
CGCUGGAACACAGGAUAUCGCACAUGCCUGAUCCAGUUAAUAUCACAUGAGGAUCACCCAUGUGGUGAGAAGGGUGUCAAGUUU	27.1 nM	47.2 nM		
CUGUCGAUAUCAGGAUAUCGUUUACAUACAUGAGGAUCACCCAUGUUGACAUGGAGCAUAAUUUGCGAGAAGGGAUAACGAUAG			23.5 nM	14.3 nM
CUUUUUUUUGUGAGGAUAUACUGUUAUUAAAGUUAGUAGAAGGUACAUGAGGAUCACCCAUGUUAAUUACUCUA	14.1 nM	14.9 nM		
CGUUCAGAGAACGAUACGAAUAGACAUGAGGAUCACCCAUGUAGAAGGACAACGGAAUAAACGUUGUAGGAUAUACAUUUAGUG	41.3 nM	111 nM		
CGAUAGGACAGAGGAUAUACACAUGAGGAUCACCCAUGUGAUUACAACGCUUAAGCUCCAAACAUGUAGAAGGCUGUCCUAUCG	21.7 nM	27.9 nM		
GUCAGCUCGUGAGGAUAUACAACACUGCUUCGGCAGUGUAUUAAAAUCACAUGAGGAUCACCCAUGUAGAAGGCACGAGCUGAU	5.04 nM	7.7 nM		
AUUGUUAAGUUAGGAUAUAGUAAAAUGAUUUAGUUAGAAGGAGCUCACAUGAGGAUCACCCAUGUAAGAGGAUCACCCAUGUAU	24.9 nM	18.3 nM		
AAUAGUACAGGAUAUACAUGAGGAUCACCCAUGUGAAAAUUAAGUGGCGUACCACAAAGUAGAAGGGUACUGGA	22.8 nM	71.4 nM		
GGGUACAUCGGAGGAUAUCAUGUAAAUACAUGAGGAUCACCCAUGUCGAUGUAGACAUCGGAGAUUGAGAAGGCCGAUGUACCG			1400 nM	52 nM
UGACACAUGAGGGUCUCCCUUGACAUGAGGAUCACCCAUGUGCAGGAUAUACGUGUGAUGGUAUAGUAGAAGGGCACUCUAUGU	30.6 nM	40.5 nM		
AACAAGUCAGGAUAUCAUACUAAUCACUUGCUUUAAAUGUAUGAGAAGGGACAUGAGGAUCACCCAUGUAAAGA	32.5 nM	35.9 nM		

From the EternaBench riboswitch data
